# Measured values from ChEMBL document CHEMBL1155941, “Solid-phase synthesis and biological evaluation of a parallel library of 2,3-dihydro-1,5-benzothiazepines” (Bioorg Med Chem, 2008).
# Assays:
# [1] = system: Agrobacterium tumefaciens; assay: Inhibition of Agrobacterium tumefaciens-induced tumor growth in potato tuber disk after 21 days; format: functional, organism-based
# Procedure, shortened: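 Potato disk bioassay: red-skinned potatoes surface-sterilized in 0.1% HgCl₂. Disks were inoculated with a 48-h culture of A. tumefaciens AT-10 containing test sample at 10, 100 or 1000 ppm. Tumors were counted under a dissecting microscope, with tests run in replicate. Percent inhibition came from the average tumor count per sample versus control; IC₅₀ was calculated by a literature procedure.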
# [2] = system: Agrobacterium tumefaciens; assay: Inhibition of Agrobacterium tumefaciens-induced tumor growth in potato tuber disk at 100 ppm after 21 days
# [3] = system: Agrobacterium tumefaciens; assay: Inhibition of Agrobacterium tumefaciens-induced tumor growth in potato tuber disk at 10 ppm after 21 days
# [4] = target: Cholinesterase (Homo sapiens, UniProt P06276); assay: Inhibition of BchE
# Procedure, shortened: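 Ellman-type assay: enzyme, DTNB and test compound (dissolved in EtOH) were mixed in sodium phosphate buffer pH 8.0 and incubated 15 min at 25 °C. Reactions were run in triplicate. % inhibition = (E–S)/E × 100, where E is enzyme activity without compound. IC50 was derived from inhibition across increasing compound concentrations.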
# [5] = system: Agrobacterium tumefaciens; assay: Inhibition of Agrobacterium tumefaciens-induced tumor growth in potato tuber disk at 1000 ppm after 21 days
# [6] = target: Acetylcholinesterase (Homo sapiens, UniProt P22303); assay: Inhibition of AchE
# [7] = system: Escherichia coli; assay: Antimicrobial activity against Escherichia coli ATCC 1522 assessed as inhibition zone diameter after 24 hrs by agar well diffusion method; format: functional
# Procedure, shortened: (§1)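 Agar well diffusion: broth culture of about 10⁶ CFU/ml mixed into nutrient agar at 45 °C and poured into plates. 8-mm wells received test sample at 1 mg/ml in DMSO. DMSO was the negative control and roxithromycin (1 mg/ml) the positive control. Triplicate plates were incubated 37 °C, 24 h. Complete-inhibition zone diameter (mm) was measured, with growth inhibition referenced to roxithromycin.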
# [8] = system: Bordetella bronchiseptica; assay: Antimicrobial activity against Bordetella bronchiseptica ATCC 4617 assessed as inhibition zone diameter after 24 hrs by agar well diffusion method; format: functional; procedure, shortened: as §1
# [9] = system: Salmonella enterica subsp. enterica; assay: Antimicrobial activity against Salmonella setubal ATCC 19196 assessed as inhibition zone diameter after 24 hrs by agar well diffusion method; format: functional, Salmonella enterica subsp. enterica serovar Setubal; procedure, shortened: as §1
# [10] = system: Micrococcus luteus; assay: Antimicrobial activity against Micrococcus luteus assessed as inhibition zone diameter after 24 hrs by agar well diffusion method; format: functional; procedure, shortened: as §1
# [11] = system: Klebsiella aerogenes; assay: Antimicrobial activity against Enterobacter aerogenes ATCC 13048 assessed as inhibition zone diameter after 24 hrs by agar well diffusion method; format: functional; procedure, shortened: as §1
# Sequence of Cholinesterase (P06276 whole entry): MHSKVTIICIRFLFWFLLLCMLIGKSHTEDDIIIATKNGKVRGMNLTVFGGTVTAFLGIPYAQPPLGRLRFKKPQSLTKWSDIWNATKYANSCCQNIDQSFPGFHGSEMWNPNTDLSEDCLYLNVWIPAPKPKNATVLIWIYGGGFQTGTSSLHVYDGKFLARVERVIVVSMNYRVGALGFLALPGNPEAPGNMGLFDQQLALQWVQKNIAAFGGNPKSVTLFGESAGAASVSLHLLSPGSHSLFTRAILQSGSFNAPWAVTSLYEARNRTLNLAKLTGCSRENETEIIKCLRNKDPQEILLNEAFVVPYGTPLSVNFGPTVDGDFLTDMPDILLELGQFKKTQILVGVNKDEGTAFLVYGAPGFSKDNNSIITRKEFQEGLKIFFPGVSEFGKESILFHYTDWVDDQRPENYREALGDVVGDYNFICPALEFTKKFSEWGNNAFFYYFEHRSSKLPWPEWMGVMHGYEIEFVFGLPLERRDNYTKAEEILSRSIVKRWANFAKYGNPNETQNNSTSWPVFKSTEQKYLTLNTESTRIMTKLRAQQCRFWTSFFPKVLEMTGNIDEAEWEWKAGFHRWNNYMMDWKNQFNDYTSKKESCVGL
# Sequence of Acetylcholinesterase (P22303 whole entry, the tested form may be a part): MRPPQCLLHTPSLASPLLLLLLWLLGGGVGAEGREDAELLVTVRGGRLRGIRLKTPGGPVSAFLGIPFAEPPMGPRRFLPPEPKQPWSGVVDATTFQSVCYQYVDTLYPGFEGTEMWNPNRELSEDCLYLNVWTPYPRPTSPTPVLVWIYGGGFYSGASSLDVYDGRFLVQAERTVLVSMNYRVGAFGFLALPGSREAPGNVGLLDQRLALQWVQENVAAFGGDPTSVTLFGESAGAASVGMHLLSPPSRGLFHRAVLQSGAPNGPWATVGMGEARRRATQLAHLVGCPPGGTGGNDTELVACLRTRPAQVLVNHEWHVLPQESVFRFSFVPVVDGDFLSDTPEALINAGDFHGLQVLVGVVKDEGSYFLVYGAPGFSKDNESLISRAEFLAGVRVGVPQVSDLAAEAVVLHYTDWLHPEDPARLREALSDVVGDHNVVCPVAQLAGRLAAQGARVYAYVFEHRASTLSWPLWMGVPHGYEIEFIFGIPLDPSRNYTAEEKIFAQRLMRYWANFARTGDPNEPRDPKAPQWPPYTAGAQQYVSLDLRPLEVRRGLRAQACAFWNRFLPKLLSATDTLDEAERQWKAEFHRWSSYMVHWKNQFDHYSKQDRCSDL
Structure (SMILES),IC50 [1] [ppm],inhibition (INH) [2] [%],inhibition (INH) [3] [%],IC50 [4] [µM],inhibition (INH) [5] [%],IC50 [6] [µM],inhibition zone (IZ) [7] [mm],inhibition zone (IZ) [8] [mm],inhibition zone (IZ) [9] [mm],inhibition zone (IZ) [10] [mm],inhibition zone (IZ) [11] [mm]
COc1ccccc1/C=C/C(=O)c1cccc(O)c1,3.1,,,,,,,,,,
COc1ccc(/C=C/C(=O)c2cccc(O)c2)cc1OC,5.8,,,,,,,,,,
Oc1cccc(C2=Nc3ccccc3SC(c3ccccc3)C2)c1 (centres undefined),5.41,97.8,72.3,1420,100,40,,,,,
COc1ccccc1C1CC(c2cccc(O)c2)=Nc2ccccc2S1 (centres undefined),7.06,87.1,81.42,4.65,98.5,,,,,,
COc1ccc(C2CC(c3cccc(O)c3)=Nc3ccccc3S2)cc1 (centres undefined),4.69,78.7,57.4,,100,,,,,,
Oc1cccc(C2=Nc3ccccc3SC(c3ccc(Br)cc3)C2)c1 (centres undefined),61.5,63.8,21.2,,85.1,,,,,,
COc1ccc(C2CC(c3cccc(O)c3)=Nc3ccccc3S2)cc1OC (centres undefined),8.23,82.7,70.2,19.7,100,,,,,,
Cc1ccc(C2CC(c3cccc(O)c3)=Nc3ccccc3S2)cc1 (centres undefined),30.7,72.3,65.9,75.2,87.2,49.4,,,,,
Oc1cccc(C2=Nc3ccccc3SC(c3cccnc3)C2)c1 (centres undefined),926.2,38.2,29.7,,51,,,,,,
Oc1cccc(C2=Nc3ccccc3SC(c3ccncc3)C2)c1 (centres undefined),6.1,80,55.1,,100,,,,,,
Oc1cccc(C2=Nc3ccccc3SC(c3cccs3)C2)c1 (centres undefined),4.8,100,87.2,3.97,100,5.9,,,,,
Oc1cccc(C2=Nc3ccccc3SC(c3ccc(Br)s3)C2)c1 (centres undefined),11.2,91.4,80.3,,92.8,,,,,,
Oc1cccc(C2=Nc3ccccc3SC(c3ccc(Cl)cc3)C2)c1 (centres undefined),9,68,51.93,79.6,74.4,18.8,,,,,
Oc1cccc(C2=Nc3ccccc3SC(c3ccc(F)cc3)C2)c1 (centres undefined),1232,34,25.5,,40.4,,,,,,
CN(C)c1ccc(C2CC(c3cccc(O)c3)=Nc3ccccc3S2)cc1 (centres undefined),192.5,44.6,38.2,34.4,100,,11,9,9,10,11
Oc1cccc(C2=Nc3ccccc3SC(c3cccc(O)c3)C2)c1 (centres undefined),179.3,48.9,36.1,4.7,100,71.1,,,,,
Oc1cccc(C2=Nc3ccccc3SC(c3ccccc3Cl)C2)c1 (centres undefined),6.94,93.6,74.4,,95.7,,,,,,
COc1cccc(C2CC(c3cccc(O)c3)=Nc3ccccc3S2)c1 (centres undefined),3.28,84.2,67.142,,100,,,,,,
O=[N+]([O-])c1cccc(C2CC(c3cccc(O)c3)=Nc3ccccc3S2)c1 (centres undefined),26.2,57.4,42.5,,100,,,,,10,
Oc1cccc(C2=Nc3ccccc3SC(c3cccc(Cl)c3)C2)c1 (centres undefined),14.01,80.8,68,29.4,93.6,,,,,11.5,
Oc1cccc(C2=Nc3ccccc3SC(c3ccccc3F)C2)c1 (centres undefined),295.5,40.4,31.9,,91.4,70.6,,,,,
Oc1ccc(C2CC(c3cccc(O)c3)=Nc3ccccc3S2)cc1 (centres undefined),237.9,48.9,27.6,,100,,,,,,
COc1cc(C2CC(c3cccc(O)c3)=Nc3ccccc3S2)ccc1O (centres undefined),247.3,40.4,36.1,,95.7,,9.5,10,10,10,11
CC[C@H]1OC(=O)[C@H](C)[C@@H](O[C@H]2C[C@@](C)(OC)[C@@H](O)[C@H](C)O2)[C@H](C)[C@@H](O[C@@H]2O[C@H](C)C[C@H](N(C)C)[C@H]2O)[C@](C)(O)C[C@@H](C)/C(=N\OCOCCOC)[C@H](C)[C@@H](O)[C@]1(C)O [ROXITHROMYCIN],,,,,,,14,13,12,15,12
CC[C@]1(O)C[C@H]2CN(CCc3c([nH]c4ccccc34)[C@@](C(=O)OC)(c3cc4c(cc3OC)N(C=O)[C@H]3[C@@](O)(C(=O)OC)[C@H](OC(C)=O)[C@]5(CC)C=CCN6CC[C@]43[C@@H]65)C2)C1 [VINCRISTINE],0.003,,,,,,,,,,
